From ChEMBL document CHEMBL4196195, “( R)- N-(1-Methyl-2-hydroxyethyl)-13-( S)-methyl-arachidonamide (AMG315): A Novel Chiral Potent Endocannabinoid Ligand with Stability to Metabolizing Enzymes” (J Med Chem, 2018)
Active and inactive are the calls of the source.

Tests used:
Cannabinoid receptor 1 [1] = molecular target: T1, Cannabinoid receptor 1 (Rattus norvegicus, UniProt P20272); assay: Displacement of [3H]CP-55,940 from CB1 receptor in rat brain membranes in absence of FAAH inhibitor PMSF by radioligand binding assay; type: cell membranes, Membrane
T1 sequence (P20272 whole entry): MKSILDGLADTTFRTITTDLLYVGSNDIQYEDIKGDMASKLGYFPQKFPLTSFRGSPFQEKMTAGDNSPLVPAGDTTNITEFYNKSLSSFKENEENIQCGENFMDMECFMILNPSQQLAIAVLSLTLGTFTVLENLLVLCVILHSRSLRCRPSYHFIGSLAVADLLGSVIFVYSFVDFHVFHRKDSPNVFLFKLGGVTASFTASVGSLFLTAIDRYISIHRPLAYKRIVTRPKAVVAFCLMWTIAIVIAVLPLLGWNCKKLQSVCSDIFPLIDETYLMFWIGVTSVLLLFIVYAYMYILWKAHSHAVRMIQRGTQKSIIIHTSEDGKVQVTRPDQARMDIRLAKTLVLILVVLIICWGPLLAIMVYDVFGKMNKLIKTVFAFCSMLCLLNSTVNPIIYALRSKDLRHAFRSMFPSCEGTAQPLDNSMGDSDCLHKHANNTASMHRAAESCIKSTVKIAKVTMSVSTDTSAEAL

Cannabinoid receptor 1 [2] = molecular target: T1, Cannabinoid receptor 1; assay: Displacement of [3H]CP-55,940 from CB1 receptor in rat brain membranes in presence of FAAH inhibitor PMSF by radioligand binding assay; type: cell membranes, Membrane
Cannabinoid receptor 2 [3] = molecular target: Cannabinoid receptor 2 (Mus musculus, UniProt P47936); assay: Displacement of [3H]CP-55,940 from mouse CB2 receptor expressed in HEK293 cell membranes in absence of FAAH inhibitor PMSF by radioligand binding assay
Cannabinoid receptor 2 (Mus musculus, UniProt P47936), sequence (P47936 whole entry): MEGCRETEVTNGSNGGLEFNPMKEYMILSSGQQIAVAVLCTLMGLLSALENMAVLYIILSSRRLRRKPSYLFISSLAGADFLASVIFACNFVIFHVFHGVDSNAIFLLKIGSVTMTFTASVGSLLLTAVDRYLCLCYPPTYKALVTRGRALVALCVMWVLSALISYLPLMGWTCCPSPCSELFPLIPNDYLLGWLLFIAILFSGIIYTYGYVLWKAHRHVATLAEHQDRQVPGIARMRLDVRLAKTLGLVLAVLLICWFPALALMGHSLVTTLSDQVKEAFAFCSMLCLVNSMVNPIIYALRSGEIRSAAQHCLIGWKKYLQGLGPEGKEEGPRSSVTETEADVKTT
Outline: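 Membranes from HEK293 cells expressing human or mouse CB2 (preparations lacking FAAH activity), competing against [3H]CP-55,940. IC50 by nonlinear regression, converted to Ki. Three independent experiments run in triplicate; Ki is the mean of the three.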

Cannabinoid receptor 2 [4] = molecular target: Cannabinoid receptor 2 (Homo sapiens, UniProt P34972); assay: Displacement of [3H]CP-55,940 from human CB2 receptor expressed in HEK293 cell membranes in absence of FAAH inhibitor PMSF by radioligand binding assay
Cannabinoid receptor 2 (Homo sapiens, UniProt P34972), sequence (P34972 whole entry): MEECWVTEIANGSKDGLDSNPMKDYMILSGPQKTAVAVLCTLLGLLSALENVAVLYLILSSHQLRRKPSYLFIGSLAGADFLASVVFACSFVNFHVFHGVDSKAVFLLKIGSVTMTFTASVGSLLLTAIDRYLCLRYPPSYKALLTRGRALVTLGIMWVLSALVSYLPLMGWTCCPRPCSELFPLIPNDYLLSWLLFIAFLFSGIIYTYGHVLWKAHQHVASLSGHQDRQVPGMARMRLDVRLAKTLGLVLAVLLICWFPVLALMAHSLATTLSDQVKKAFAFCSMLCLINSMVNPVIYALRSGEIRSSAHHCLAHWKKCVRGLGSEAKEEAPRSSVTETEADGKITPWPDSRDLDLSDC

Cannabinoid receptor 1 [5] = molecular target: T1, Cannabinoid receptor 1; assay: Agonist activity at rat CB1 receptor expressed in HEK293 cells assessed as inhibition of forskolin-induced cAMP accumulation incubated for 30 mins; type: functional, cell-based
Outline: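 HEK293 cells stably expressing rCB1, harvested with nonenzymatic dissociation reagent, washed in HBSS, 1000–1500 cells/well. Test compound at various concentrations with forskolin (2 μM final) in stimulation buffer, 30 min at room temperature. cAMP read by TR-FRET (Eu-cAMP tracer plus ULight anti-cAMP, 60 min room temperature). Forskolin-stimulated cAMP set to 100%. EC50 from nonlinear regression; two independent experiments in triplicate.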

[6] = molecular target: Cannabinoid receptor 1 (Rattus norvegicus) (UniProt P20272); assay: Agonist activity at rat CB1 receptor expressed in HEK293 cells assessed as inhibition of forskolin-induced cAMP accumulation incubated for 30 mins relative to 500 nM CP-55,940; type: functional, cell-based
Cannabinoid receptor 1 (Rattus norvegicus), sequence (P20272 whole entry): as the sequence (P20272 whole entry) above

[7] = molecular target: T2, Prostaglandin G/H synthase 2 (Mus musculus, UniProt Q05769); assay: Stability assessed as mouse COX2-mediated compound oxidation by measuring oxygen consumption by polarographic assay; type: ADME
T2 sequence (Q05769 whole entry): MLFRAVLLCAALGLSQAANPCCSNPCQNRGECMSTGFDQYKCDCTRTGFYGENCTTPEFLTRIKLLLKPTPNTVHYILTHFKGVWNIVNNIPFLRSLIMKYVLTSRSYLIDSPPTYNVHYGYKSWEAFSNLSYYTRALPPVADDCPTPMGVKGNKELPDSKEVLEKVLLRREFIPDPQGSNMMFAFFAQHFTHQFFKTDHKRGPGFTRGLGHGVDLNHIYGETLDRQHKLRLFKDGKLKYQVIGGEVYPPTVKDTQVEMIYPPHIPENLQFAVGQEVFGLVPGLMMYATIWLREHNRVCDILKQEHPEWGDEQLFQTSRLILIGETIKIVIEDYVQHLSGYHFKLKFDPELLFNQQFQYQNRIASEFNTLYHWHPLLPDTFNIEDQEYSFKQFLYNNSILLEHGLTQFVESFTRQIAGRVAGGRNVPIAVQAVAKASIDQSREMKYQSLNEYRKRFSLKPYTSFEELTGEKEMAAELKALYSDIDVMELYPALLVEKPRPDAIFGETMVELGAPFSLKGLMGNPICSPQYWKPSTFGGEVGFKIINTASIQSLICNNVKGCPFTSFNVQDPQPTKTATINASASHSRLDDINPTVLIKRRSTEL

[8] = molecular target: T3, FAAH (fatty-acid amide hydrolase 1) (Rattus norvegicus, UniProt P97612); assay: Stability assessed as half life for rat FAAH-mediated compound hydrolysis by LC-MS/MS analysis; type: ADME; details: rat FAAH (fatty-acid amide hydrolase 1)
T3 sequence (P97612 whole entry): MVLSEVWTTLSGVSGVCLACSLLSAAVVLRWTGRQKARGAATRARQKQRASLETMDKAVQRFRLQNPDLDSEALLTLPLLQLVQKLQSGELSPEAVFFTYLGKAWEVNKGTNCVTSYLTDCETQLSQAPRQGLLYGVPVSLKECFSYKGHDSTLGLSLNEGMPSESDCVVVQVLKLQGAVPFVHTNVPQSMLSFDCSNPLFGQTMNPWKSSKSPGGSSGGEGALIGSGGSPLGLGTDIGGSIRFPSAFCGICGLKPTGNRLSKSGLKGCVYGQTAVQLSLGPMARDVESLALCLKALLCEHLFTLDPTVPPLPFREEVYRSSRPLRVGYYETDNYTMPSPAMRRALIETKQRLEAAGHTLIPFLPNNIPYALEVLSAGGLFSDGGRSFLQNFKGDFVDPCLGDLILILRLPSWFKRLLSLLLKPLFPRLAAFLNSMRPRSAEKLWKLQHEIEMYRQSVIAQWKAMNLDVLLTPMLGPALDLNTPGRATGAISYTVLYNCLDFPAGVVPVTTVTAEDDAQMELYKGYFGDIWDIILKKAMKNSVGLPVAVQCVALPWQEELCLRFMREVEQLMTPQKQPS
Outline: (§1)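 Expressed, partially purified rat or human FAAH incubated with compound, or AEA as reference substrate, for 30 min. Aliquots at time points quenched in acetonitrile to precipitate protein. Remaining compound measured by LC-MS/MS on a cyano column with 10 mM ammonium acetate pH 7.3/methanol at 0.5 mL/min.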

[9] = molecular target: T4, FAAH (fatty-acid amide hydrolase 1) (Homo sapiens, UniProt O00519); assay: Stability assessed as half life for human FAAH-mediated compound hydrolysis by LC-MS/MS analysis; type: ADME; details: human FAAH (fatty-acid amide hydrolase 1); outline: as §1
T4 sequence (O00519 whole entry): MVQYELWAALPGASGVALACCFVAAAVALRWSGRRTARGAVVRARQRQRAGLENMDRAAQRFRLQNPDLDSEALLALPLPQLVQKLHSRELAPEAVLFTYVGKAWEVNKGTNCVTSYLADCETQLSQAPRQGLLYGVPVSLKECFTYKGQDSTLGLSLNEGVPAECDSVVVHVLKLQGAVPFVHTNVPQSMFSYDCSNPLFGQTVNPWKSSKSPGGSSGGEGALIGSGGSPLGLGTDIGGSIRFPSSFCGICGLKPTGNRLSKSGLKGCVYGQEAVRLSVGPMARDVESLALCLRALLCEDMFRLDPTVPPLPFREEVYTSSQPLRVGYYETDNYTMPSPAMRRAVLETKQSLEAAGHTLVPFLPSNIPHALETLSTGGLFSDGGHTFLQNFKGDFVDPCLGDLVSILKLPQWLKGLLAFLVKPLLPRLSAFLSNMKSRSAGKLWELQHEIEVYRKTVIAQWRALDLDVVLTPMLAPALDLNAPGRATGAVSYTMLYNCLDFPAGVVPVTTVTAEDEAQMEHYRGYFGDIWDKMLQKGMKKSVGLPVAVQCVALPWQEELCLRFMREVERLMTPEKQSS

Mus musculus [10] = assay: Antiallodynic activity in CD1 mouse model of CFA-induced inflammatory pain assessed as increase in CFA-reduced mechanical paw withdrawal threshold at 20 mg/kg, ip measured at 10 mins post injection; type: functional, organism-based
Outline: (§2)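 Adult male mice (39 ± 10 g), wild-type CD1 or CB1 KO on CD1 background, single housed. CFA:saline 1:1 (20 μL) injected intraplantar into right hind paw; 48 h allowed before dosing. Drug given ip in 5 mL/kg, vehicle group included. Electronic von Frey (90 g probe) after ≥30 min habituation, read in duplicate per paw, at baseline, 48 h post-CFA and 10, 30, 60, 120 min post-dose. Two-way mixed ANOVA with Bonferroni post hoc tests.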

Mus musculus [11] = assay: Antiallodynic activity in CD1 mouse model of CFA-induced inflammatory pain assessed as increase in CFA-reduced mechanical paw withdrawal threshold at 20 mg/kg, ip measured at 30 mins post injection; type: functional, organism-based; outline: as §2
Mus musculus [12] = assay: Antiallodynic activity in CD1 mouse model of CFA-induced inflammatory pain assessed as increase in CFA-reduced mechanical paw withdrawal threshold at 20 mg/kg, ip measured up to 30 mins post injection; type: functional, organism-based; outline: as §2
Mus musculus [13] = assay: Antiallodynic activity in CD1 mouse model of CFA-induced inflammatory pain assessed as increase in CFA-reduced mechanical paw withdrawal threshold at 20 mg/kg, ip measured at 60 mins post injection; type: functional, organism-based; outline: as §2
Mus musculus [14] = assay: Antiallodynic activity in CD1 mouse model of CFA-induced inflammatory pain assessed as increase in CFA-reduced mechanical paw withdrawal threshold at 20 mg/kg, ip measured at 120 mins post injection; type: functional, organism-based; outline: as §2
[15] = molecular target: T4, FAAH (fatty-acid amide hydrolase 1); assay: Stability assessed as human FAAH-mediated compound hydrolysis by LC-MS/MS analysis; type: ADME; details: human FAAH (fatty-acid amide hydrolase 1), read-out: Stability; outline: as §1
[16] = molecular target: T3, FAAH (fatty-acid amide hydrolase 1); assay: Stability assessed as rat FAAH-mediated compound hydrolysis by LC-MS/MS analysis; type: ADME; details: rat FAAH (fatty-acid amide hydrolase 1), read-out: Stability; outline: as §1

Row | Structure (SMILES) | Ki (Cannabinoid receptor 1 [1]) | Ki (Cannabinoid receptor 1 [2]) | Ki (Cannabinoid receptor 2 [3]) | Ki (Cannabinoid receptor 2 [4]) | Emax [6] | Stability [7] | EC50 (Cannabinoid receptor 1 [5]; read-out: EC50) | also measured
1 | CCCCC/C=C\C/C=C\C/C=C\[C@@H](C)/C=C\CCCC(=O)NCCO | > 1000 nM | 520 nM | > 1000 nM | 188 nM | inactive | Stable |  | EC50 (Cannabinoid receptor 1 [5]; hek293): Not Active
2 | CCCCC/C=C\[C@@H](C)/C=C\C/C=C\C/C=C\CCCC(=O)NCCO | > 1000 nM | > 1000 nM | > 1000 nM | > 1000 nM | inactive |  |  | EC50 (Cannabinoid receptor 1 [5]; hek293): Not Active
3 | CCCCC/C=C\C/C=C\C/C=C\C/C=C\CCCC(=O)NCCO [ANANDAMIDE] |  |  | > 1000 nM |  | 61% |  |  | half-life [8]: 12.1 min; half-life [9]: 13.2 min; Activity (Mus musculus [10]): Active; Activity (Mus musculus [11]): inactive
4 | CCCCC/C=C\[C@@H](C)/C=C\C/C=C\C/C=C\CCCC(=O)N[C@H](C)CO | > 1000 nM | > 1000 nM | > 1000 nM |  |  |  |  | 
5 | C[C@H](/C=C\C/C=C\C/C=C\CCCC(=O)NC1CC1)/C=C\CCCCCN=C=S | 20.3 nM | 15.6 nM | 47.7 nM | 22.1 nM |  |  |  | 
6 | CCCCC/C=C\C/C=C\C/C=C\C/C=C\CCCC(=O)N[C@H](C)CO [METHANANDAMIDE] |  |  | > 1000 nM |  |  |  |  | Activity (Mus musculus [10]): Active; Activity (Mus musculus [12]): Active; Activity (Mus musculus [13]): Active; Activity (Mus musculus [14]): inactive
7 | CCCCC/C=C\C/C=C\C/C=C\[C@H](C)/C=C\CCCC(=O)NCCO | 326 nM | 1.7 nM | 7.5 nM | 24.7 nM | 100% | Stable | 4.8 nM | 
8 | CCCCC/C=C\[C@H](C)/C=C\C/C=C\C/C=C\CCCC(=O)NCCCl | 45.3 nM | 3.9 nM | 401 nM | 10.4 nM |  |  |  | 
9 | CCCCC/C=C\C/C=C\[C@H](C)/C=C\C/C=C\CCCC(=O)NCCO | > 1000 nM | > 1000 nM | > 1000 nM | > 1000 nM |  |  |  | 
10 | CCCCC/C=C\[C@H](C)/C=C\C/C=C\C/C=C\CCCC(=O)NC1CC1 | 14.7 nM | 1.5 nM | 57.5 nM | 4.3 nM | 88% | Stable | 0.3 nM | half-life [9]: 25.2 min
11 | CCCCC/C=C\[C@H](C)/C=C\C/C=C\C/C=C\CCCC(=O)NC1CCC1 | 17.6 nM | 23.1 nM | 90 nM | 6.8 nM | 92% | Stable | 36.1 nM | half-life [15]: 30 min
12 | CCCCC/C=C\[C@H](C)/C=C\C/C=C\C/C=C\CCCC(=O)NCCO | > 1000 nM | 4.8 nM | 137 nM | 50.5 nM | 88% | Stable | 13.2 nM | half-life [9]: 13.5 min
13 | CCCCC/C=C\[C@H](C)/C=C\C/C=C\C/C=C\CCCC(=O)NC1CCCC1 | 123 nM | 79 nM | 387 nM | 139 nM |  |  |  | half-life [15]: 30 min
14 | C[C@H](/C=C\C/C=C\C/C=C\CCCC(=O)N[C@H](C)CO)/C=C\CCCOc1ccccc1 | 65 nM | 83 nM | > 1000 nM | 286 nM |  |  |  | 
15 | C[C@H](/C=C\C/C=C\C/C=C\CCCC(=O)NC1CC1)/C=C\CCCCCN=[N+]=[N-] | 10.5 nM | 6.3 nM | 13.3 nM | 8.5 nM | 85% |  | 1.9 nM | 
16 | CCCCC/C=C\C/C=C\C/C=C\[C@@H](C)/C=C\CCCC(=O)N[C@H](C)CO | 29.3 nM | 21.4 nM | > 1000 nM | 120 nM | 98% | Stable | 58.3 nM | 
17 | C#CCNC(=O)CCC/C=C\C/C=C\C/C=C\[C@@H](C)/C=C\CCCCC | 8.6 nM | 4.3 nM | 74 nM | 11.2 nM | 89% |  | 10.4 nM | half-life [15]: 30 min
18 | CCCCC/C=C\C/C=C\[C@@H](C)/C=C\C/C=C\CCCC(=O)NCCO | > 1000 nM | > 1000 nM | > 1000 nM | > 1000 nM |  |  |  | 
19 | CCCCC/C=C\C/C=C\C/C=C\[C@H](C)/C=C\CCCC(=O)N[C@H](C)CO | 4.6 nM | 2.2 nM | 19.8 nM | 12.8 nM | 100% | Stable | 28.4 nM | half-life [16]: 30 min; half-life [15]: 30 min
